In ChEMBL document CHEMBL1255470, “Effect of ceftaroline on normal human intestinal microflora” (Antimicrob Agents Chemother, 2010):
≈ marks a conversion by molar mass, not a printed value. Calls of active or inactive are those of the source. No cut-off for these calls is given here.

How the values were obtained:
Clostridium perfringens = assay: Antibacterial activity against Clostridium perfringens by broth microdilution method; format: functional
Escherichia coli [1] = assay: Antibacterial activity against Escherichia coli ATCC 25922 at =< 4 mg/L after 48 hrs by CLSI method; format: functional, organism-based
Clostridium = assay: Antibacterial activity against Clostridium in healthy human intestine assessed as decrease in bacterial count at […], iv administered every 12 hrs for 7 days measured on day 7; format: functional, organism-based
Outline: (§1)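 Twelve healthy adults (6 male, 6 female, 20–41 y) received 600 mg by i.v. infusion over 60 min q12h, 13 doses over 7 days. Feces were collected on days −1, 2, 5, 7, 9, 14 and 21 (first specimen of the day) and frozen at −70°C. Samples were suspended in prereduced peptone yeast extract and 10-fold diluted onto nonselective and selective agars. Aerobic plates were incubated 24 h and anaerobic jars 48 h, both at 37°C. Counts were expressed as log CFU/g, with a detection limit of 10^2, and compared by Wilcoxon signed-rank test.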

Propionibacterium = assay: Antibacterial activity against Propionibacterium by broth microdilution method; format: functional
Candida albicans = assay: Antifungal activity against Candida albicans in healthy human intestine at […], iv administered every 12 hrs for 7 days measured on day 21; format: functional, organism-based; outline: as §1
Prevotella = assay: Antibacterial activity against Prevotella by broth microdilution method; format: functional
Bacteroides fragilis [2] = assay: Antibacterial activity against Bacteroides fragilis ATCC 25285 after 48 hrs by CLSI method; format: functional; conditions: NCTC 9343, 48 h
Outline: (§2)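 Agar dilution MIC per CLSI anaerobe guidance, with 10^5 CFU per spot inoculum and 48 h incubation. The reference strain was run alongside new colonizing fecal isolates. MIC was taken as the lowest drug concentration giving complete growth inhibition. A provisional resistance breakpoint of 4 mg/liter was applied.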

Escherichia coli [3] = assay: Antibacterial activity against Escherichia coli in healthy human intestine assessed as decrease in bacterial count at […], iv administered every 12 hrs for 7 days measured on day 14; format: functional, organism-based; outline: as §1
Homo sapiens [4] = assay: Toxicity against healthy human assessed as occurrence of urinary infection at […], iv administered every 12 hrs for 7 days measured on day 9; format: organism-based, Urine; parameters: route intravenous; conditions: in vivo
Clostridioides difficile [5] = assay: Antibacterial activity against Clostridium difficile ATCC 700057 after 48 hrs by CLSI method; format: functional; conditions: ATCC 700057, 48 h; outline: as §2
Enterobacteriaceae = assay: Antibacterial activity against Enterobacteriaceae in healthy human intestine assessed as decrease in bacterial count at […], iv administered every 12 hrs for 7 days measured on day 14; format: functional, organism-based; outline: as §1
Bacteroides fragilis [6] = assay: Antibacterial activity against Bacteroides fragilis by broth microdilution method; format: functional
Enterococcus faecalis = assay: Antibacterial activity against Enterococcus faecalis ATCC 29212 at =< 4 mg/L after 48 hrs by CLSI method; format: functional, organism-based
Enterococcus = assay: Antibacterial activity against Enterococcus in healthy human intestine at […], iv administered every 12 hrs for 7 days measured on day 21; format: functional, organism-based; outline: as §1
Bifidobacterium = assay: Antibacterial activity against Bifidobacterium in healthy human intestine assessed as log reduction in bacterial count per gram of feces at […], iv administered every 12 hrs for 7 days measured on day 7; format: functional; outline: as §1
Bacteroides sp. = assay: Antibacterial activity against Bacteroides sp. in healthy human intestine assessed as decrease in bacterial count at […], iv administered every 12 hrs for 7 days measured on day 21; format: functional, organism-based; outline: as §1
Escherichia coli [7] = assay: Antibacterial activity against Escherichia coli in healthy human intestine assessed as log reduction in bacterial count per gram of feces at […], iv administered every 12 hrs for 7 days measured on day 9; format: functional; outline: as §1
Escherichia coli [8] = assay: Antibacterial activity against Escherichia coli in healthy human intestine assessed as log reduction in bacterial count per gram of feces at […], iv administered every 12 hrs for 7 days measured on day 7; format: functional; outline: as §1
Clostridium septicum = assay: Antibacterial activity against Clostridium septicum by broth microdilution method; format: functional
Staphylococcus aureus = assay: Antibacterial activity against Staphylococcus aureus ATCC 29213 at =< 4 mg/L after 48 hrs by CLSI method; format: functional, organism-based
Homo sapiens [9] = assay: Toxicity against healthy human assessed as effect on hematological parameters at […], iv administered every 12 hrs for 7 days measured on day 9; format: organism-based; parameters: route intravenous; conditions: in vivo
Peptostreptococcus sp. = assay: Antibacterial activity against Peptostreptococcus sp. by broth microdilution method; format: functional
Clostridioides difficile [10] = assay: Antibacterial activity against Clostridium difficile by broth microdilution method; format: functional
Lactobacillus = assay: Antibacterial activity against Lactobacillus in healthy human intestine assessed as log reduction in bacterial count per gram of feces at […], iv administered every 12 hrs for 7 days measured on day 7; format: functional; outline: as §1
Homo sapiens [11] = assay: Toxicity against healthy human assessed as effect on ECG parameters at […], iv administered every 12 hrs for 7 days measured on day 9; format: organism-based; parameters: route intravenous; conditions: in vivo

SMILES: CCO/N=C(\C(=O)N[C@@H]1C(=O)N2C(C(=O)[O-])=C(Sc3nc(-c4cc[n+](C)cc4)cs3)CS[C@H]12)c1nsc(NP(=O)(O)O)n1 [CEFTAROLINE FOSAMIL]
- MIC90 (Clostridium perfringens): 4 µg/mL (≈ 5.84 µM)
- Activity (Escherichia coli [1]): Active
- inhibition (Clostridium): inactive
- MIC90 (Propionibacterium): 4 µg/mL (≈ 5.84 µM)
- Activity (Candida albicans): inactive
- MIC90 (Prevotella): > 32 µg/mL
- MIC (Bacteroides fragilis [2]): ≥ 64 µg/mL
- inhibition (Escherichia coli [3]): Active
- Activity (Homo sapiens [4]): Non-toxic
- MIC (Clostridioides difficile [5]): 4 µg/mL (≈ 5.84 µM)
- inhibition (Enterobacteriaceae): inactive
- MIC90 (Bacteroides fragilis [6]): > 32 µg/mL
- Activity (Enterococcus faecalis): Active
- Activity (Enterococcus): inactive
- log10cfu (Bifidobacterium): 2.1
- inhibition (Bacteroides sp.): inactive
- log10cfu (Escherichia coli [7]): 1.5
- log10cfu (Escherichia coli [8]): 2
- MIC90 (Clostridium septicum): 4 µg/mL (≈ 5.84 µM)
- Activity (Staphylococcus aureus): Active
- Activity (Homo sapiens [9]): Non-toxic
- MIC90 (Peptostreptococcus sp.): 4 µg/mL (≈ 5.84 µM)
- MIC90 (Clostridioides difficile [10]): 4 µg/mL (≈ 5.84 µM)
- log10cfu (Lactobacillus): 1.7
- Activity (Homo sapiens [11]): Non-toxic
